Published values from different studies.
Protocols differ between the studies behind these lines.
Target: Mitotic checkpoint serine/threonine-protein kinase BUB1 (BUB1, Homo sapiens, UniProt O43683)

Structure (SMILES) | test | setting | remaining binding [%]
CCN1CCN(Cc2ccc(C(=O)Nc3ccc(C)c(Oc4ccc5c(c4)CC(=O)N5)c3)cc2C(F)(F)F)CC1 | binding, competition with immobilised ligand | 1 µM | 100
Nc1ncc2c(n1)-c1c([nH]c3ccc(C#CC4CC4)cc13)CCCC2 | binding, competition with immobilised ligand | 1 µM | 78
COc1ccnn2ncc(-c3ccnc(N(C)C)n3)c12 | binding | 1 µM | 96
COc1cc(-c2cn(C3CCc4c(F)cccc4N(CC(F)(F)F)C3=O)nn2)ccc1-n1cnc(C)c1 (stereo not shown) | cell-free assay, competition with immobilised ligand | 1 µM | 100
O=C(c1ccc(Nc2ncc(Cl)c(-c3ccc(Cl)s3)n2)cc1)N1CCC(N2CCCC2)CC1 | binding, competition with immobilised ligand | 1 µM | 65
C[C@H]1CCN(c2nccc(-c3cnn4ncccc34)n2)C1 | binding | 1 µM | 52
c1cncc(-c2cccc(Nc3nccc(NC4CCCCC4)n3)c2)c1 | binding, competition with immobilised ligand | 10 µM | 59
O=C(NCC1CCOCC1)c1n[nH]cc1NC(=O)c1c(F)cccc1F | binding, competition with immobilised ligand | 1 µM | 71
CS(=O)(=O)N1CCCC(NC(=O)[C@H](CCC2CCCCC2)NC(=O)c2ccc(CNc3ncnc4c3nnn4-c3ccccc3)cc2)C1 (stereo partly shown) | cell-free assay, competition with immobilised ligand | 0.1 µM | 100
CN(C)c1nccc(-c2cnc3ncccn23)n1 | binding | 1 µM | 78
O=C(N1CCS(=O)(=O)CC1)N1C[C@H](c2ccc(OC(F)(F)F)cc2)C[C@H](c2nc(C3CC3)no2)C1 | cell-free assay, competition with immobilised ligand | 1 µM | 100
N[C@@H]1CCN(c2nccc(-c3cnn4ncccc34)n2)C1 | binding | 1 µM | 93
O=C(NCCCN1CCOCC1)c1ccc(Nc2ncc(Cl)c(-c3ccc(Cl)s3)n2)cc1 | binding, competition with immobilised ligand | 1 µM | 80
Cc1nc(Cc2cccc(C(F)(F)F)c2)sc1-c1ccc(C(N)=O)nc1 | cell-free assay, competition with immobilised ligand | 1 µM | 100
CN(C)c1ncc(F)c(-c2cnn3ncccc23)n1 | binding | 1 µM | 100
O=C(c1ccc(Nc2ncc(Cl)c(-c3cc4ccccc4s3)n2)cc1)N1CCC(N2CCCC2)CC1 | binding, competition with immobilised ligand | 1 µM | 53
CNCc1ccccc1-c1csc([C@@H](C)Nc2nc(C)nc3cc(OC)c(OC)cc23)c1 | cell-free assay, competition with immobilised ligand | 1 µM | 100
CN(C)c1nccc(-c2cnn3ncccc23)n1 | binding | 1 µM | 74
C[C@@H]1CN(c2cc(-c3n[nH]c4ccc(OC5(C)CC5)cc34)ncn2)C[C@H](C)O1 | cell-free assay, competition with immobilised ligand | 0.1 µM | 84
CC1CCCN1c1nccc(-c2cnn3ncccc23)n1 (stereo not shown) | binding | 1 µM | 100
COc1cnc(Nc2cccc(S(N)(=O)=O)c2)nc1N1CCN(c2ccccc2)C(=O)C1 | binding, competition with immobilised ligand | 1 µM | 79
CC(=O)C1=C(C)N(c2cccc(C(F)(F)F)c2)C(=O)N[C@@H]1c1ccc(C#N)nc1 | cell-free assay, competition with immobilised ligand | 1 µM | 100
